Reference: ChEMBL document CHEMBL1138529, “Efficacy, pharmacokinetics, and metabolism of tetrahydroquinoline inhibitors of Plasmodium falciparum protein farnesyltransferase” (Antimicrob Agents Chemother, 2007)

Columns and labels:
[1] = Permeability from apical to basolateral side in human Caco-2 cells; format: ADME, cell-based; details: read-out: permeability
[2] = AUC in Sprague-Dawley rat at 50 mg/kg, po; format: ADME, organism-based; set-up: dose 50 mg/kg, route oral; details: plasma
Outline: (§1)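 Three female BALB/c mice (lines for mice, 8–10 weeks) or three female Sprague-Dawley rats (10–12 weeks) per group; 50 mg/kg oral gavage in 3% EtOH-7% Tween 80-90% normal saline. Plasma sampled at set times (tail bleed in mice, saphenous vein in rats), extracted with acetonitrile plus internal standard, quantified by LC/MS; AUC as mean of three animals.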

Mus musculus [3] = assay: Toxicity in BALB/c mouse at 50 mg/kg, po; format: organism-based; set-up: dose 50 mg/kg, route oral; details: in vivo
[4] = Inhibition of Plasmodium falciparum protein farnesyltransferase by SPA method
Rattus norvegicus = assay: Toxicity in Sprague-Dawley rat at 50 mg/kg, po; format: organism-based; set-up: dose 50 mg/kg, route oral; details: in vivo
Outline: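 Female Sprague-Dawley rats, 10-12 weeks, three per group. 50 mg/kg oral gavage in 3% EtOH-7% Tween 80-90% normal saline. Saphenous vein plasma sampled over time, and animals observed for adverse reactions.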

Plasmodium falciparum [5] = assay: Antiplasmodial activity against Plasmodium falciparum by [3H]hypoxanthine uptake; format: functional; details: read-out: ED50 (the source's name)
Outline: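 Asynchronous P. falciparum (3D7 or K1) in RPMI 1640 with 20% heat-inactivated human A+ plasma, 0.5% parasitemia and 0.5% hematocrit; compound serially diluted, top final 5 μM, 48 h at 37°C under 5% CO2/5% O2/90% N2, then [8-3H]hypoxanthine 0.3 μCi added for 24 h.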

[6] = Cmax in Sprague-Dawley rat at 50 mg/kg, po; format: ADME, organism-based; set-up: dose 50 mg/kg, route oral; details: in vivo
Outline: (§2)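 50 mg/kg by oral gavage in 3% EtOH-7% Tween 80-90% normal saline to groups of three females (BALB/c mice, 8–10 weeks, tail bleed; Sprague-Dawley rats, 10–12 weeks, saphenous vein). Plasma extracted with acetonitrile/internal standard, LC/MS; means of three animals. Oral elimination half-life depends on absorption rate as well as elimination.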

[7] = Permeability from basolateral to apical side in human Caco-2 cells; format: ADME, cell-based; details: read-out: permeability
Outline: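 Caco-2 clone TC7 grown on laminin-coated porous inserts and used 19-21 days after seeding; integrity checked by TEER and [3H]mannitol flux. Monolayers equilibrated 30 min at 37°C in HBSS/5 mM HEPES pH 7.4. Compound at 50 μM final added to basolateral donor side. Apical receiver sampled at 60 min, 37°C with shaking; LC/MS; Papp calculated from 60-min concentrations.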

Mus musculus [8] = assay: Plasma concentration in BALB/c mouse at 50 mg/kg, po; format: ADME, organism-based; set-up: dose 50 mg/kg, route oral; details: in vivo
Outline: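 Female BALB/c mice, 8-10 weeks, three per group. Single 50 mg/kg oral gavage in 3% EtOH-7% Tween 80-90% normal saline. Plasma collected by tail bleed at set times, frozen at −20°C, acetonitrile-extracted with internal standard, quantified by LC/MS.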

[9] = Metabolic stability in rat liver microsomes; format: ADME, Microsome
Outline: (§3)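 Pooled female liver microsomes at 0.5 mg/ml in 0.1 M potassium phosphate pH 7.4, 3 mM MgCl2, 1 mM EDTA, with NADPH regenerating system (1 mM NADP+, 5 mM glucose-6-phosphate, 1 U/ml G6PDH). Preincubated 10 min at 37°C, then compound added to 1 μM final. Time points quenched with 3 volumes acetonitrile plus internal standard; parent quantified by LC/MS; half-life reported.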

Plasmodium falciparum [10] = assay: Antiplasmodial activity against chloroquine-resistant Plasmodium falciparum K1 by [3H]hypoxanthine uptake; format: functional; details: read-out: ED50 (the source's name)
Outline: (§4)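 Asynchronous cultures at 0.5% parasitemia and 0.5% hematocrit in RPMI 1640 with 20% heat-inactivated human A+ plasma, exposed to serially diluted inhibitor (top final 5 μM, from DMSO stock) under 5% CO2/5% O2/90% N2 at 37°C for 48 h. [3H]hypoxanthine was then added for 24 h and harvested counts were background-subtracted against DMSO-only controls. ED50 came from linear regression, as the mean of duplicates.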

Plasmodium falciparum [11] = assay: Antiplasmodial activity against chloroquine-sensitive Plasmodium falciparum 3D7 by [3H]hypoxanthine uptake; format: functional; details: read-out: ED50 (the source's name); outline: as §4
[12] = AUC in BALB/c mouse at 50 mg/kg, po; format: ADME, organism-based; set-up: dose 50 mg/kg, route oral; details: plasma; outline: as §1
[13] = Elimination half life in BALB/c mouse at 50 mg/kg, po; format: ADME, organism-based; set-up: dose 50 mg/kg, route oral; details: in vivo, read-out: beta t1/2; outline: as §2
[14] = Cmax in BALB/c mouse at 50 mg/kg, po; format: ADME, organism-based; set-up: dose 50 mg/kg, route oral; details: in vivo; outline: as §2
[15] = Metabolic stability in mouse liver microsomes; format: ADME, Microsome; outline: as §3
[16] = Elimination half life in Sprague-Dawley rat at 50 mg/kg, po; format: ADME, organism-based; set-up: dose 50 mg/kg, route oral; details: in vivo, read-out: beta t1/2; outline: as §2

Row | Compound | Papp A→B [1] | AUC [2] | Activity (Mus musculus [3]) | IC50 [4] | Activity (Rattus norvegicus) | EC50 (Plasmodium falciparum [5]) | Cmax [6] | Papp B→A [7] | concentration (Mus musculus [8]) | half-life [9] | EC50 (Plasmodium falciparum [10]) | EC50 (Plasmodium falciparum [11]) | AUC [12] | half-life [13] | Cmax [14] | half-life [15] | half-life [16]
1 | CC(C)OC(=O)N1CCC(CN(C2Cc3cc(C#N)ccc3N(Cc3cncn3C)C2)S(=O)(=O)c2ccccn2)CC1 (configuration not stated) | 1 ×10⁻⁶ cm/s | 10.9 µM·h | Non-toxic | 0.5 nM | Non-toxic | 16 nM | 4.5 µM |  |  |  |  |  |  |  |  |  | 
2 | Cn1cncc1CN1CC(N(Cc2ccccn2)S(=O)(=O)c2ccccn2)Cc2cc(C#N)ccc21 (configuration not stated) | 1.6 ×10⁻⁶ cm/s |  | Non-toxic |  |  |  |  | 73.3 ×10⁻⁶ cm/s | 5.7 µM |  |  |  |  |  |  |  | 
3 | CCOC(=O)N1CCC(CN(C2Cc3cc(C#N)ccc3N(Cc3cncn3C)C2)S(=O)(=O)c2ccccn2)CC1 (configuration not stated) | 2.6 ×10⁻⁶ cm/s |  | Non-toxic | 0.6 nM | Non-toxic | 55 nM |  |  |  | 12 min | 40 nM | 55 nM |  |  |  |  | 
4 | Cn1cnc(S(=O)(=O)N(Cc2ccc(C(F)(F)F)o2)C2Cc3cc(C#N)ccc3N(Cc3cncn3C)C2)c1 (configuration not stated) | 0.7 ×10⁻⁶ cm/s | 5.42 µM·h | Non-toxic |  | Non-toxic |  | 3.4 µM | 72.5 ×10⁻⁶ cm/s | 3.9 µM | 16 min |  |  | 4.55 µM·h | 30 min | 3.9 µM | 3.4 min | 26 min
5 | Cc1noc(C)c1CN(C1Cc2cc(C#N)ccc2N(Cc2cncn2C)C1)S(=O)(=O)c1ccccn1 (configuration not stated) | 8 ×10⁻⁶ cm/s |  | Non-toxic |  |  |  |  | 67.1 ×10⁻⁶ cm/s | 15 µM |  |  |  |  |  |  |  | 
6 | CC(C)NCC(O)COc1cccc2ccccc12 (configuration not stated) [PROPRANOLOL] | 28.9 ×10⁻⁶ cm/s |  |  |  |  |  |  | 83.4 ×10⁻⁶ cm/s |  |  |  |  |  |  |  |  | 
7 | Cn1cncc1CN1CC(N(CC2CCN(C(=O)OCc3ccccc3)CC2)S(=O)(=O)c2ccccn2)Cc2cc(C#N)ccc21 (configuration not stated) | 1 ×10⁻⁶ cm/s | 10.9 µM·h | Non-toxic | 0.5 nM | Non-toxic | 16 nM | 4.5 µM |  |  |  |  |  |  |  |  |  | 
8 | Cn1cncc1CN1CC(N(CCn2cccc2)S(=O)(=O)c2ccccn2)Cc2cc(C#N)ccc21 (configuration not stated) | 12.4 ×10⁻⁶ cm/s | 11.6 µM·h | Non-toxic |  | Non-toxic |  | 5.4 µM | 45.5 ×10⁻⁶ cm/s | 13.6 µM | 10.4 min |  |  | 15.9 µM·h | 40 min | 13.5 µM | 4.9 min | 62 min
9 | Cn1cnc(S(=O)(=O)N(Cc2cccc(-n3cccc3)c2)C2Cc3cc(C#N)ccc3N(Cc3cncn3C)C2)c1 (configuration not stated) | 0.2 ×10⁻⁶ cm/s |  | Non-toxic |  |  |  |  | 52.1 ×10⁻⁶ cm/s | 1.1 µM |  |  |  |  |  |  |  | 
